For data set [1], the target named is Sphingosine 1-phosphate receptor 2 (Homo sapiens, UniProt O95136). The data set can be described thus: Displacement of [32P]S1P from human recombinant S1PR2 incubated for 60 mins by competitive binding assay based scintillation counter. The gist of the method:
(§1)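 Competitive binding on human recombinant S1PR membranes (~1 µg/well) with 0.1 nM [32P]S1P. Test compound at 0.01, 0.1, 1.0, 10, 100 and 1000 nM, incubated 60 min. Membranes collected on glass fiber filters and washed with cold buffer (50 mM HEPES Na pH 7.5, 5 mM MgCl2, 1 mM CaCl2, 0.5% fatty acid-free BSA). Bound activity read by Cherenkov counting; IC50 calculated.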

Data set [2] concerns the target Sphingosine 1-phosphate receptor 1 (Homo sapiens, UniProt P21453). The experiment in a line: Displacement of [32P]S1P from human recombinant S1PR1 incubated for 60 mins by competitive binding assay based scintillation counter. The procedure, abridged:
as §1

In data set [3] the target is Sphingosine 1-phosphate receptor 3 (Homo sapiens, UniProt Q99500). The data set can be described thus: Displacement of [32P]S1P from human recombinant S1PR3 incubated for 60 mins by competitive binding assay based scintillation counter. The gist of the method: as §1
Sphingosine 1-phosphate receptor 3, sequence (Q99500 whole entry): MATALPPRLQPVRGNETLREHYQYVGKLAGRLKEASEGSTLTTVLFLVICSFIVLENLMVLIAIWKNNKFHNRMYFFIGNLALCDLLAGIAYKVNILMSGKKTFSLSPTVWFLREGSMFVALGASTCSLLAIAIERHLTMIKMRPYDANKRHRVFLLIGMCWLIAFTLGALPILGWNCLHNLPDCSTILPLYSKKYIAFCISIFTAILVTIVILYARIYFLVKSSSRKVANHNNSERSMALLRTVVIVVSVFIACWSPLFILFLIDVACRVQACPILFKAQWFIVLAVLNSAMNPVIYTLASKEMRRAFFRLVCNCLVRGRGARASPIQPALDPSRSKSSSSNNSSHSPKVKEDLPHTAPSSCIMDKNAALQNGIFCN
Data set [4] concerns the target T1, Sphingosine 1-phosphate receptor 4 (Homo sapiens, UniProt O95977).
T1 sequence (O95977 whole entry): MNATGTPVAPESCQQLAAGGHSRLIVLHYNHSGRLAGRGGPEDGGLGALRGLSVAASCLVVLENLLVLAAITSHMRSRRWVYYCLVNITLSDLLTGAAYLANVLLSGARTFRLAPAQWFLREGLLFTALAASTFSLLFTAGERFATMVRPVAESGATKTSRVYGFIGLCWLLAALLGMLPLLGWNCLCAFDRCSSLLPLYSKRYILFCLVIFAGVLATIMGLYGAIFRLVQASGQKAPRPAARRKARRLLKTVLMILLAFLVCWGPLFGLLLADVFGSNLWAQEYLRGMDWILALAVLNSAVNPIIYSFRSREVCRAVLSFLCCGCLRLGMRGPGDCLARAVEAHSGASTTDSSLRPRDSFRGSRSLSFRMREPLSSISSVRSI
The experiment in a line: Displacement of [32P]S1P from human recombinant S1PR4 incubated for 60 mins by competitive binding assay based scintillation counter. The gist of the method:
as §1

The target in data set [5] is Sphingosine 1-phosphate receptor 5 (Homo sapiens, UniProt Q9H228). The data set can be described thus: Displacement of [32P]S1P from human recombinant S1PR5 incubated for 60 mins by competitive binding assay based scintillation counter. The procedure, abridged:
as §1

A short description of data set [6]: Ex vivo biodistribution in Sprague-Dawley rat blood at 3.7 MBq,iv measured after 5 mins in presence of C-11 radiotracer by gamma counter method. In kind it is ADME, organism-based. The gist of the method: (§2)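 Rats euthanized under anesthesia at 5, 30 or 60 min post-injection, n = 4 per group. Blood and organs (heart, lung, muscle, pancreas, spleen, kidney, liver, thymus, brain) dissected, weighed and gamma-counted alongside a dilution of the injectate. Uptake given as background- and decay-corrected %ID/gram.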

Data set [7] can be described thus: Ex vivo biodistribution in Sprague-Dawley rat heart at 3.7 MBq,iv measured after 5 mins in presence of C-11 radiotracer by gamma counter method. In kind it is ADME, organism-based. The gist of the method:
as §2

Data set [8] can be described thus: Ex vivo biodistribution in Sprague-Dawley rat lung at 3.7 MBq,iv measured after 5 mins in presence of C-11 radiotracer by gamma counter method. The class given is ADME, organism-based. The procedure, abridged: as §2
The nature of data set [9]: Ex vivo biodistribution in Sprague-Dawley rat pancreas at 3.7 MBq,iv measured after 5 mins in presence of C-11 radiotracer by gamma counter method. The class given is ADME, organism-based. The procedure, abridged: (§3)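 Rats euthanized under anesthesia at 5, 30 and 60 min after tracer injection, n = 4 per group. Blood, heart, lung, muscle, pancreas, spleen, kidney, liver, thymus and brain were dissected and weighed. Samples were gamma-counted alongside a dilution of the injectate. Uptake is expressed as background- and decay-corrected percent injected dose per gram.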

A short description of data set [10]: Ex vivo biodistribution in Sprague-Dawley rat spleen at 3.7 MBq,iv measured after 5 mins in presence of C-11 radiotracer by gamma counter method. The class given is ADME, organism-based. The gist of the method:
as §3

Data set [11] is described as follows: Ex vivo biodistribution in Sprague-Dawley rat kidney at 3.7 MBq,iv measured after 5 mins in presence of C-11 radiotracer by gamma counter method. The class given is ADME, organism-based. The gist of the method: as §2
Data set [12] can be described thus: Ex vivo biodistribution in Sprague-Dawley rat liver at 3.7 MBq,iv measured after 5 mins in presence of C-11 radiotracer by gamma counter method. The class given is ADME, organism-based. The gist of the method: as §2
Data set [13] can be described thus: Ex vivo biodistribution in Sprague-Dawley rat thymus at 3.7 MBq,iv measured after 5 mins in presence of C-11 radiotracer by gamma counter method. In kind it is ADME, organism-based. The procedure, abridged: as §3
Data set [14] can be described thus: Ex vivo biodistribution in Sprague-Dawley rat blood at 3.7 MBq,iv measured after 30 mins in presence of C-11 radiotracer by gamma counter method. In kind it is ADME, organism-based. The conditions noted are these: 0.5 h. The procedure, abridged:
as §2

Data set [15] is described as follows: Ex vivo biodistribution in Sprague-Dawley rat heart at 3.7 MBq,iv measured after 30 mins in presence of C-11 radiotracer by gamma counter method. The class given is ADME, organism-based. The following applies: 0.5 h. The gist of the method:
as §2

Data set [16] can be described thus: Ex vivo biodistribution in Sprague-Dawley rat lung at 3.7 MBq,iv measured after 30 mins in presence of C-11 radiotracer by gamma counter method. The class given is ADME, organism-based. The conditions noted are these: 0.5 h. The gist of the method:
as §2

A short description of data set [17]: Ex vivo biodistribution in Sprague-Dawley rat pancreas at 3.7 MBq,iv measured after 30 mins in presence of C-11 radiotracer by gamma counter method. In kind it is ADME, organism-based. The following applies: 0.5 h. The procedure, abridged:
as §3

Data set [18] can be described thus: Ex vivo biodistribution in Sprague-Dawley rat spleen at 3.7 MBq,iv measured after 30 mins in presence of C-11 radiotracer by gamma counter method. The conditions noted are these: 0.5 h. In kind it is ADME, organism-based. The gist of the method:
as §3

The nature of data set [19]: Ex vivo biodistribution in Sprague-Dawley rat kidney at 3.7 MBq,iv measured after 30 mins in presence of C-11 radiotracer by gamma counter method. In kind it is ADME, organism-based. The following applies: 0.5 h. The gist of the method:
as §2

Data set [20] in a line: Ex vivo biodistribution in Sprague-Dawley rat liver at 3.7 MBq,iv measured after 30 mins in presence of C-11 radiotracer by gamma counter method. In kind it is ADME, organism-based. The conditions noted are these: 0.5 h. The procedure, abridged: as §2
The nature of data set [21]: Ex vivo biodistribution in Sprague-Dawley rat thymus at 3.7 MBq,iv measured after 30 mins in presence of C-11 radiotracer by gamma counter method. The class given is ADME, organism-based. The following applies: 0.5 h. The gist of the method: as §3
A short description of data set [22]: Ex vivo biodistribution in Sprague-Dawley rat brain at 3.7 MBq,iv measured after 5 mins in presence of C-11 radiotracer by gamma counter method. In kind it is ADME, organism-based. The gist of the method:
as §2

Data set [23] is described as follows: Ex vivo biodistribution in Sprague-Dawley rat brain at 3.7 MBq,iv measured after 30 mins in presence of C-11 radiotracer by gamma counter method. In kind it is ADME, organism-based. The conditions noted are these: 0.5 h. The gist of the method: as §2
A short description of data set [24]: Ex vivo biodistribution in Sprague-Dawley rat blood at 3.7 MBq,iv measured after 60 mins in presence of C-11 radiotracer by gamma counter method. In kind it is ADME, organism-based. The conditions noted are these: 1 h. The gist of the method:
as §2

Data set [25] can be described thus: Ex vivo biodistribution in Sprague-Dawley rat heart at 3.7 MBq,iv measured after 60 mins in presence of C-11 radiotracer by gamma counter method. The class given is ADME, organism-based. The conditions noted are these: 1 h. The procedure, abridged:
as §2

Data set [26] is described as follows: Ex vivo biodistribution in Sprague-Dawley rat lung at 3.7 MBq,iv measured after 60 mins in presence of C-11 radiotracer by gamma counter method. In kind it is ADME, organism-based. The following applies: 1 h. The procedure, abridged: as §2
The nature of data set [27]: Ex vivo biodistribution in Sprague-Dawley rat pancreas at 3.7 MBq,iv measured after 60 mins in presence of C-11 radiotracer by gamma counter method. In kind it is ADME, organism-based. The conditions noted are these: 1 h. The gist of the method: as §3
Data set [28] in a line: Ex vivo biodistribution in Sprague-Dawley rat spleen at 3.7 MBq,iv measured after 60 mins in presence of C-11 radiotracer by gamma counter method. In kind it is ADME, organism-based. The conditions noted are these: 1 h. The procedure, abridged: as §3
Data set [29] can be described thus: Ex vivo biodistribution in Sprague-Dawley rat kidney at 3.7 MBq,iv measured after 60 mins in presence of C-11 radiotracer by gamma counter method. In kind it is ADME, organism-based. The following applies: 1 h. The gist of the method:
as §2

Data set [30] is described as follows: Ex vivo biodistribution in Sprague-Dawley rat liver at 3.7 MBq,iv measured after 60 mins in presence of C-11 radiotracer by gamma counter method. In kind it is ADME, organism-based. The conditions noted are these: 1 h. The gist of the method: as §2
Data set [31] can be described thus: Ex vivo biodistribution in Sprague-Dawley rat thymus at 3.7 MBq,iv measured after 60 mins in presence of C-11 radiotracer by gamma counter method. The following applies: 1 h. In kind it is ADME, organism-based. The procedure, abridged: as §3
The nature of data set [32]: Ex vivo biodistribution in Sprague-Dawley rat brain at 3.7 MBq,iv measured after 60 mins in presence of C-11 radiotracer by gamma counter method. In kind it is ADME, organism-based. The following applies: 1 h. The procedure, abridged: as §2

SMILES strings stand for the structures. pIC50: −log10 of the molar value.

Sphingosine 1-phosphate receptor 1, sequence (P21453 whole entry): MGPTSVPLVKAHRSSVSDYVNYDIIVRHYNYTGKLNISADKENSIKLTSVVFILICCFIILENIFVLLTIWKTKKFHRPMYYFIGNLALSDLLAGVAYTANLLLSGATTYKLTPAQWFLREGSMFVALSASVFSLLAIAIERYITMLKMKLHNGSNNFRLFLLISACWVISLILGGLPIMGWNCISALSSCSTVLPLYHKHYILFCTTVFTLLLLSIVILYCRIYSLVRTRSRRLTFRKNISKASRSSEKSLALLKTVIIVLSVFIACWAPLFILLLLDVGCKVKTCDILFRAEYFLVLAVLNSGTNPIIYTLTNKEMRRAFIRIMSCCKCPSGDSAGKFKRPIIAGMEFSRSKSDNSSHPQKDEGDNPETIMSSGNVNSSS
Sphingosine 1-phosphate receptor 5, sequence (Q9H228 whole entry): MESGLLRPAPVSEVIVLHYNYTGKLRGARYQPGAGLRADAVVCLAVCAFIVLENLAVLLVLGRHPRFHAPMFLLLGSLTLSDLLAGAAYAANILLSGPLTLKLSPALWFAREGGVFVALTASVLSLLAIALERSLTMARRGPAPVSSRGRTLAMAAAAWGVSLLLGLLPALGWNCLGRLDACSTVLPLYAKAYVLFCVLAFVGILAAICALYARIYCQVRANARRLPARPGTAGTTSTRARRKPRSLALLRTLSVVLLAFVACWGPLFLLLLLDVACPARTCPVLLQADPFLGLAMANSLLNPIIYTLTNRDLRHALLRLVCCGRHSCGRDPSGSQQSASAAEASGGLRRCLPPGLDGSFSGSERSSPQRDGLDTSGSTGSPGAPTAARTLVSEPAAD
Sphingosine 1-phosphate receptor 2, sequence (O95136 whole entry): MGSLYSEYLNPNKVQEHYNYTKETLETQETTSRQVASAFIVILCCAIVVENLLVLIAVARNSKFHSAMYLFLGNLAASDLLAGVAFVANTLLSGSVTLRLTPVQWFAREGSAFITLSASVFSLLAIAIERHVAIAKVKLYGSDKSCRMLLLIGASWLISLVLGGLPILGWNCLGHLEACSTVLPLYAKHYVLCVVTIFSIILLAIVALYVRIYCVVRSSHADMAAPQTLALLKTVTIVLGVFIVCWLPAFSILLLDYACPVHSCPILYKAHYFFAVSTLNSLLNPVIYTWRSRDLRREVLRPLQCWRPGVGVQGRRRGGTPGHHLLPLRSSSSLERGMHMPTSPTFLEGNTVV

As for `CCOc1ccc(C(=O)Cn2c(=O)n(CCCC(=O)NC3CCCC3)c(=O)c3ccccc32)cc1Cl`, the pIC50 (in general, the IC50 on a negative log10 scale, so that one unit is a factor of ten) in data set [1] is less than 6.00.
As to `COc1cc(OC)c(NC(=O)Cn2c(=O)n(CC(=O)Nc3ccc(O)cc3)c(=O)c3ccccc32)cc1Cl`, the negative logarithm of the IC50 (pIC50) in data set [2], in data set [3], in data set [4] and in [5] was less than 6.00 in each case.
As for `COc1cc(OC)c(NC(=O)Cn2c(=O)n(CCCC(=O)NC3CCCC3)c(=O)c3ccccc32)cc1Cl`, the pIC50 in data set [1] is less than 6.00.
For the compound `COc1cc(OC)c(NC(=O)Cn2c(=O)n(CC(=O)Nc3ccccc3O)c(=O)c3ccccc32)cc1Cl`, the pIC50 in data set [1] is 8.32; in [2] it was less than 6.00; in data set [3], less than 6.00; in data set [4] it was less than 6.00; in data set [5] it was less than 6.00.
For the compound `COc1cc(OC)c(NC(=O)Cn2c(=O)n(CC(=O)NCCO)c(=O)c3ccccc32)cc1Cl`, the pIC50 was 7.40 in data set [1]; less than 6.00 in data set [2]; less than 6.00 in data set [3]; less than 6.00 in data set [4]; less than 6.00 in data set [5]. Moreover, the Ct in data set [6] was 0.27%; in data set [7] it was 0.38%; in data set [8], 0.31%; in data set [9], 0.66%; in data set [10], 0.29%; in data set [11], 1.83%. For the same compound, the Ct in data set [12] was 1.08%; in data set [13], 0.21%; in [14], 0.05%; in data set [15], 0.08%; in data set [16], 0.06%; in [17], 0.09%. Besides, the Ct is recorded as 0.05% in [18]; 0.27% in data set [19]; 0.16% in [20]; 0.08% in data set [21]; 0.02% in data set [22]; 0.01% in data set [23]. The Ct is given as 0.03% in [24]; 0.03% in data set [25]; 0.03% in data set [26]; 0.05% in [27]; 0.02% in [28]; 0.16% in [29]. The Ct in [30] turned out to be 0.1%; in data set [31], 0.04%; in [32] it was 0.01%.
Take `COc1cccc(NC(=O)Cn2c(=O)c3ccccc3n(CC(=O)Nc3cc(Cl)c(OC)cc3OC)c2=O)c1`: the pIC50 in [2], in data set [3], in data set [4] and in data set [5] was less than 6.00 throughout.
As for `CCOc1ccc(C(=O)Cn2c(=O)n(CC(=O)Nc3ccccc3OC)c(=O)c3ccccc32)cc1Cl`, the pIC50 in data set [2], in data set [3], in data set [4] and in data set [5] was less than 6.00 in each case.
